# Screens as filed in PubChem BioAssay.
# Only some compounds are listed: those with a hit (about 1.6% of all), similar ones and a draw of the others.
# MBD2 DNA inh: MBD2-methylated oligo binding inhibition. Q9UBB5. TR-FRET, MBD2 binding to methylated oligonucleotide. inhibition, % at 4.4 µM. 370,000 compounds, 0.31% hits; in the data active = inhibition above about 13%
# UHRF1 MBD2 ctr: UHRF1 methyl-DNA binding inhibition. Q96T88. UHRF1 binding to methylated oligo, TR-FRET. inhibition, % at 4.4 µM. 370,000 compounds, 0.75% hits. AID 687016; in the data active = inhibition above about 21%;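 also: UHRF1 SRA domain binding a hemimethylated CpG hairpin DNA probe; 0% = median of test compound wells and 100% = reference inhibitor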
# LEDGF integ inh: blocks HIV-1 LEDGF/p75-dependent DNA integration. TR-FRET IN-LEDGF/p75 DNA integration, Eu/Cy5. inhibition, % at 3.7 µM. 370,000 compounds, 0.64% hits;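 active = inhibition above the screen-wide mean plus 3 SD, cut at about 13% in these data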;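 also: signal is the Cy5 over europium emission ratio at 671 and 618 nm; 0% = plate median of compound wells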
# TDP2 absorb: blocks human TDP2 phosphodiesterase activity; AID 720702; O95551; recombinant TDP2, T5PNP hydrolysis, p-nitrophenol absorbance 415 nm; 370,000 compounds, 0.34% hits; inhibition, % at 12.8 µM;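 active = inhibition above the mean of all tested compounds plus 3 SD, set per campaign, cut at about 25% in these data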;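 also: 0% = DMSO with enzyme and 100% = buffer with substrate but no TDP2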
# Target sequence (O95551 whole entry, looked up): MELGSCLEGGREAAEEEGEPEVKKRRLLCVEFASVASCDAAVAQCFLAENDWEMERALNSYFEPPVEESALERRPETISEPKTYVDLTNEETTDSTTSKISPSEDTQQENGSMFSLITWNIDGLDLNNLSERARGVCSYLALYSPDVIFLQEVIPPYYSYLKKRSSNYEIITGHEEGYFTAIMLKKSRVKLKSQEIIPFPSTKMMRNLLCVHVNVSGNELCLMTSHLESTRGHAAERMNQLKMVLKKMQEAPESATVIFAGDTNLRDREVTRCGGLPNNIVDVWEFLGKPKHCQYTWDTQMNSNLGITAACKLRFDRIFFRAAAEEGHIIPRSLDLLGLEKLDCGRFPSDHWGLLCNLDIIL
#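 System: recombinant human TDP2 / Amount: 120 nM TDP2 per well / Also added: 5 mM T5PNP chromogenic substrate / Doses: 12.8 µM single point, 1% DMSO / Incubation: 2 h at 37 °C / Detection: p-Nitrophenol epi absorbance / Evaluation: % inhibition relative to enzyme-containing and enzyme-free wells / Repeats: singlicate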
# IN multimer act: activates HIV-1 integrase multimerization in LEDGF counter-screen; 2,000 compounds, 17% hits; TR-FRET HIV-1 integrase multimerization, biochemical; activation, % at 7.7 µM; shares compounds with LEDGF integ inh; in the data active = activation above about 8.9%
# TRFRET interf: TR-FRET optical interference, LEDGF/p75 integration counter-screen | shares compounds with LEDGF integ inh | TR-FRET optical interference counterscreen, HIV-1 IN multimerization | inhibition, % at 7.7 µM | 2,000 tested, under 10 active | AID 1053135;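 active = inhibition above the mean over all tested compounds plus 3 SD, which no compound reached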;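 also: 0% = integrase with antibodies and DMSO and 100% = antibodies without integrase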
# LEDGF integ conf: confirmation of HIV-1 LEDGF/p75-dependent integration inhibitors; shares compounds with LEDGF integ inh; TR-FRET LEDGF/p75-dependent HIV-1 integration, biochemical; inhibition, % at 3.7 µM; 2,000 compounds, 36% hits; AID 1053136; in the data active = inhibition above about 14%
# An asterisk follows results filed as active; · = no result given.
SMILES,MBD2 DNA inh,UHRF1 MBD2 ctr,LEDGF integ inh,TDP2 absorb,IN multimer act,TRFRET interf,LEDGF integ conf
COc1cc(/C=C(\C#N)C(=O)N2CCOCC2)ccc1OCc1ccccc1,5.2,3.4,-4.8,0.5,·,·,·
C=CCN1[C@H](C#N)[C@@H](c2ccccc2)[C@H]1CO,4.7,0.3,-6.0,6.3,·,·,·
CCNC(=O)c1ccccc1SCc1ccccc1,4.1,9.3,14.1*,7.1,-1.6,5.5,-4.7
CN(C)CCCNCCCNC(=O)c1ccccn1,1.8,-1.5,4.7,6.5,·,·,·
Cc1ccc(S(=O)(=O)c2c(N)n(CCCN(C)C)c3nc4ccccc4nc23)cc1,-10.2,-6.3,3.4,-0.7,·,·,·
COC(=O)[C@H](C(C)C)N1CCc2nnn(CC3CCCCC3)c2-c2ccccc2S1(=O)=O,-5.1,-1.7,0.7,-1.0,·,·,·
COC(=O)[C@]12C[C@H](CC(=O)NCc3cccs3)C(=O)N(Cc3ccccc3)C1=C[C@H](C(C)(C)C)O[C@@H]2C,-2.2,-1.5,-2.3,-4.3,·,·,·
COc1ccccc1N1CCN(Cc2nc(N)nc(Nc3ccc(C)c(Cl)c3)n2)CC1,-4.9,-3.4,13.5*,-11.2,1.8,-9.2,4.9
O=C(NCC(c1cccs1)N1CCOCC1)c1ccccc1NS(=O)(=O)c1ccc(Cl)c([N+](=O)[O-])c1 (configuration not stated),-6.3,-0.9,35.0*,2.7,0.2,-0.9,-1.2
CN(c1ccc(C(=O)COC(=O)C2CC2)cc1)S(C)(=O)=O,1.7,2.1,30.6*,6.0,0.0,0.0,1.0
CCc1ccccc1-n1c(SCC(=O)NC)nnc1-c1cccnc1,1.5,2.8,22.2*,0.1,-0.3,1.6,-7.9
COc1cccc(CNC(=O)C2CCCN(c3ncccn3)C2)c1OC (configuration not stated),0.1,1.1,-3.8,8.2,·,·,·
COC(=O)N(C)C[C@H]1OCc2cn(nn2)CCCC(=O)N([C@H](C)CO)C[C@@H]1C,1.1,-3.1,1.7,0.7,·,·,·
COc1ccc(C(=O)N2N=C3CC(C)(C)OCC3C2c2ccccc2)cc1 (configuration not stated),-3.9,2.1,66.5*,-9.5,-0.2,1.3,-6.7
Cc1ccccc1N(C(=O)c1snc(C(N)=O)c1N)C(C)C(=O)NC1CCCCC1 (configuration not stated),0.6,-0.6,1.7,-7.1,·,·,·
C[C@H](O)[C@@H]1C(=O)N2CCc3c([nH]c4ccccc34)[C@@H]2C[C@@H]1N(C)C(=O)OCc1ccccc1,4.2,-1.6,-3.2,-3.4,·,·,·
O=c1c(C=NCCCO)c(-c2ccccc2)[nH]n1-c1nc2ccccc2s1,-4.3,-1.7,21.2*,22.8,-1.2,6.0,-1.9
O=C(Cn1nc(-c2ccccc2)ccc1=O)NCCc1ccc(F)cc1,-6.5,-1.1,2.8,1.2,·,·,·
COc1ccc(CNC(=O)c2cc(-c3ccccc3)c(N3CCOCC3)s2)cc1OC,-0.8,1.2,2.6,1.4,·,·,·
COc1ccc(-n2c(Cn3c(=O)sc4ccccc43)nnc2SCC(=O)N2CCCC2)cc1,2.2,-2.7,31.9*,-3.2,-0.3,1.7,-0.9
Cc1nn(C)c(C)c1/C=N/NC(=O)CCn1cc([N+](=O)[O-])cn1,5.6,-0.1,14.9*,-5.0,0.0,0.1,-0.9
NC(c1csc(Nc2ccccn2)n1)c1ccccc1Cl (configuration not stated),-5.1,-5.0,14.8*,-8.7,-1.4,7.1,-6.9
Cc1ccccc1NC(=O)OCCCN1C(=O)CCC12CCC(C)CC2 (configuration not stated),-4.0,-2.5,-1.7,3.3,·,·,·
Cc1ccc(C(=O)Nc2nc(-c3ccccc3)c(-c3ccccc3)o2)cc1,-3.8,0.9,20.6*,5.8,0.3,-1.5,22.5*
Oc1c(Br)cc(Cl)cc1C=Nc1ccc(N2CCOCC2)cc1,-3.9,2.1,19.0*,18.6,1.6,-7.9,25.0*
SMILES,MBD2 DNA inh,UHRF1 MBD2 ctr,LEDGF integ inh,TDP2 absorb,IN multimer act,TRFRET interf,LEDGF integ conf
COc1cccc(C(=O)NC2CC3CCCC(C2)N3CC(=O)Nc2ccc(N(C)C)cc2)c1 (configuration not stated),-10.4,-1.0,-0.2,-7.3,·,·,·
C=CCN1C(=O)C(CC(=O)Nc2ccc(C)cc2)SC1=Nc1c(C)n(C)n(-c2ccccc2)c1=O (configuration not stated),1.5,-0.3,-2.5,11.1,·,·,·
CCOC(=O)CC[C@@]1(C(=O)OCC)C[C@@H](CC(=O)NCCCN2CCCC2=O)C(=O)N2CCCC=C21,-3.1,-1.2,-0.9,3.9,·,·,·
Cc1cc(C)n(CCNC(=O)[C@@H](Cc2ccccc2)NC(=O)[C@H]2O[C@@H](n3ccc(=O)[nH]c3=O)[C@H](O)[C@@H]2O)n1,2.3,-0.5,0.9,3.8,·,·,·
CC(CCN1CCC(C(O)(c2ccccc2)c2ccccc2)CC1)Oc1ccc(OC(F)(F)F)cc1 (configuration not stated),-2.6,0.1,-2.5,-10.1,·,·,·
c1ccc(CNc2ccc(N3CCOCC3)cc2)cc1,0.0,0.0,15.2*,10.2,2.0,-9.9,-5.6
O=C(Cc1cccs1)N/N=C/C=C/c1ccco1,1.2,9.6,17.1*,8.3,7.8,-28.4,30.8*
Cc1cc(=O)oc(C)c1C(=O)Nc1cccc2ccccc12,-2.3,-3.6,30.2*,8.8,0.4,-2.1,-0.5
COc1cc(C2C(C#N)=C(N)OC3=C2C(=O)CC(C)(C)C3)c([N+](=O)[O-])cc1OC (configuration not stated),-6.9,-6.8,-0.9,0.1,·,·,·
CCCC(=O)Nc1nc2ccc(OC)cc2s1,6.2,-2.0,4.0,0.2,·,·,·
C#Cc1cccc(OC[C@@H](O)CN2CCC(C(O)(c3ccccc3)c3ccccc3)CC2)c1,1.5,-0.9,0.6,-4.4,·,·,·
O=C1c2cccc3c2N(CCC3)C(=O)C1(F)c1ccccc1 (configuration not stated),-4.1,-2.6,14.1*,-11.4,-0.3,0.8,-6.3
O=C(Cc1cccs1)N(Cc1cccs1)C1(C(=O)NC2CCCCC2)CCCCC1,3.4,-3.1,0.9,2.6,·,·,·
O=S1(=O)CCC(N(N=Cc2ccco2)c2ccccc2)C1 (configuration not stated),-5.1,-2.4,5.6,-3.5,·,·,·
CCOC(=O)c1c2ccc(OCC(=O)N/N=C/c3ccc(Cl)cc3)cc2n2ccccc12,9.6,10.2,14.1*,7.7,-2.4,11.9,5.9
COc1cccc(CN[C@@H]2CC[C@@]34CCCN3C(=O)CCC[C@H]4C2)c1,4.1,-1.1,-2.4,3.9,·,·,·
COC(=O)c1ccc(N2NC(=O)/C(=C/c3cc(OC)c(OC)c(OC)c3)C2=O)cc1,-1.6,1.0,14.3*,-5.3,3.5,-12.4,-1.9
O=C(OCn1nnc2ccccc2c1=O)c1cccc(S(=O)(=O)N2CCOCC2)c1,0.8,0.2,2.3,3.8,·,·,·
COc1ccccc1NC(=O)CSCC(=O)N1c2ccccc2CCc2ccccc21,-0.2,4.7,13.4*,0.0,0.5,-1.5,-2.4
O=C1c2ccccc2C(=O)N1/N=C/c1ccc(O)c(O)c1,-1.0,1.3,30.3*,10.3,22.7*,-80.7,58.6*
COc1cc(CCC(O)CC(=O)CCc2ccccc2)ccc1O (configuration not stated),1.1,-2.7,23.3*,2.6,0.6,-3.0,-3.1
